Holding throughout (type): functional, cell-based
The test system of test [1] is A-375. The test can be described thus: Antiproliferative activity against human A375 cells after 48 hrs by MTT assay. The settings on record: A-375, 48 h. Summed up:
(§1)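 Cells in exponential growth exposed to a range of test concentrations for 48 h; growth inhibition read by MTT. IC50 taken as the concentration giving a 50% fall in cell number relative to untreated control cultures, derived by regression analysis.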

Test [2] has as its system U-937. The test can be described thus: Antiproliferative activity against human U937 cells after 48 hrs by MTT assay. The settings on record: U-937, 48 h. Summed up:
as §1
Background: Tetrazolium assays rely on reduction of a dye to a coloured formazan, in cell work by metabolically active cells.

Test [3] has as its system THP-1. Put plainly: Antiproliferative activity against human THP1 cells after 48 hrs by MTT assay. The settings on record: THP-1, 48 h. Summed up: as §1

In brackets after ≈: the same amount, converted by molar mass.

As for `Oc1ccc(CC[C@@H](O)C[C@@H](O)CCc2ccccc2)cc1`, the IC50 (commonly the point on the concentration scale where inhibition reaches its midpoint) in test [1] came to 57.8 µg/mL (≈ 192 µM); in test [2], 33 µg/mL (≈ 110 µM); in test [3], 12.6 µg/mL (≈ 42 µM).
On to `Oc1ccc(CC[C@H](O)C[C@@H](O)CCc2ccccc2)cc1`, for which the IC50 worked out at 56.3 µg/mL (≈ 187 µM) in test [1], 31.1 µg/mL (≈ 103 µM) in test [2] and 12.8 µg/mL (≈ 42.7 µM) in test [3].
As to `O[C@@H](CCc1ccccc1)C[C@@H](O)CCc1ccccc1`, the IC50 in test [1] was determined as 148 µg/mL (≈ 520 µM); in test [2] it was 128 µg/mL (≈ 451 µM); in test [3] it was 99.8 µg/mL (≈ 351 µM).
Take `O[C@H](CCc1ccccc1)C[C@@H](O)CCc1ccccc1`: the IC50 is 164 µg/mL (≈ 578 µM) in test [1], 188 µg/mL (≈ 660 µM) in test [2] and 40.5 µg/mL (≈ 142 µM) in test [3].
For `COc1cc(CC[C@H](O)C[C@@H](O)CCc2ccccc2)ccc1O` the same measures were 69.1 µg/mL (≈ 209 µM), 27.7 µg/mL (≈ 83.7 µM) and 42.7 µg/mL (≈ 129 µM).
For `COc1cc(CC[C@@H](O)C[C@@H](O)CCc2ccccc2)ccc1O` the same measures were 75.2 µg/mL (≈ 228 µM), 32.7 µg/mL (≈ 98.9 µM) and 72.2 µg/mL (≈ 219 µM).

(Values after ChEMBL document CHEMBL1158416, “Synthesis of yashabushidiol and its analogues and their cytotoxic activity against cancer cell lines” (Bioorg Med Chem Lett, 2009).)
